E coli WT exp: growth inhibitors of wild-type E. coli, primary screen, strain BW25113, expanded library, OD600; OD600 absorbance; growth inhibition, % at 100 µM; actives 0.15% (n = 98,000); AID 710, 2007;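 active means growth inhibition above about 50% at one test dose, limit read from the data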;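 further: growth measured after 20 h incubation at 37 °C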
CD11b adhes enh: enhancers of CD11b/CD18 adhesion to fibrinogen, primary screen, K562 cells, luminescence | ATPlite luminescence | actives 0.07% (n = 93,000) | activation, % at 10 µM | AID 1499, 2009;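 active means 10 µM primary screen giving 50% or more activity, confirmed by 40% or more on retest at that dose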
tolC growth inh: growth inhibitors of E. coli tolC mutant, primary screen, strain BW25113 ΔtolC::kan, 384-well; OD615; growth inhibition, % at 10 µM (by protocol); actives 2.2% (n = 65,000); AID 573, 2007;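 active means growth inhibition at or above a cutoff equal to the mean over every tested compound plus 3 SD, cut at about 60% in these data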;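 further: growth measured after 20 h incubation at 37 °C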
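test system = E. coli BW25113 ΔtolC::kan bacteria | medium = LB with kanamycin 50 µg/mL | signal = OD at 615 nm | schedule = 37 °C, 20 h exposure | evaluation = % inhibition of E. coli growth | compound dosing = one dose of 10 µM final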
Mac1 fbg inh: inhibitors of CD11b/CD18 adhesion to fibrinogen, primary screen, K562 cells, luminescence. Integrin beta-2 (Homo sapiens) + Integrin alpha-M (Homo sapiens), P05107+P11215. ATPlite luminescence; Mn2+ added to activate the integrin. inhibition, % at 10 µM. actives 0.54% (n = 93,000). AID 1497, 2009;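 active means primary inhibition of 50% or more at 10 µM, then 40% or more on retest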
Pyk2 oligo antag: antagonists of Pyk2 self-association, primary screen, Q293 cells, FERM NanoBiT luminescence, HTS | Protein-tyrosine kinase 2-beta (Homo sapiens), Q14289 | hits give low values | z-score (the deposit names both 25 µM and 10 µM) | actives 0.83% (n = 99,000);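 active means Z-score of -3 or lower, scaled per plate to the spread of control and sample wells; inactive means z-score above -3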;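 further: negative z-score means lost luminescence so less FERM oligomerization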
Target sequence (Q14289 whole entry, looked up): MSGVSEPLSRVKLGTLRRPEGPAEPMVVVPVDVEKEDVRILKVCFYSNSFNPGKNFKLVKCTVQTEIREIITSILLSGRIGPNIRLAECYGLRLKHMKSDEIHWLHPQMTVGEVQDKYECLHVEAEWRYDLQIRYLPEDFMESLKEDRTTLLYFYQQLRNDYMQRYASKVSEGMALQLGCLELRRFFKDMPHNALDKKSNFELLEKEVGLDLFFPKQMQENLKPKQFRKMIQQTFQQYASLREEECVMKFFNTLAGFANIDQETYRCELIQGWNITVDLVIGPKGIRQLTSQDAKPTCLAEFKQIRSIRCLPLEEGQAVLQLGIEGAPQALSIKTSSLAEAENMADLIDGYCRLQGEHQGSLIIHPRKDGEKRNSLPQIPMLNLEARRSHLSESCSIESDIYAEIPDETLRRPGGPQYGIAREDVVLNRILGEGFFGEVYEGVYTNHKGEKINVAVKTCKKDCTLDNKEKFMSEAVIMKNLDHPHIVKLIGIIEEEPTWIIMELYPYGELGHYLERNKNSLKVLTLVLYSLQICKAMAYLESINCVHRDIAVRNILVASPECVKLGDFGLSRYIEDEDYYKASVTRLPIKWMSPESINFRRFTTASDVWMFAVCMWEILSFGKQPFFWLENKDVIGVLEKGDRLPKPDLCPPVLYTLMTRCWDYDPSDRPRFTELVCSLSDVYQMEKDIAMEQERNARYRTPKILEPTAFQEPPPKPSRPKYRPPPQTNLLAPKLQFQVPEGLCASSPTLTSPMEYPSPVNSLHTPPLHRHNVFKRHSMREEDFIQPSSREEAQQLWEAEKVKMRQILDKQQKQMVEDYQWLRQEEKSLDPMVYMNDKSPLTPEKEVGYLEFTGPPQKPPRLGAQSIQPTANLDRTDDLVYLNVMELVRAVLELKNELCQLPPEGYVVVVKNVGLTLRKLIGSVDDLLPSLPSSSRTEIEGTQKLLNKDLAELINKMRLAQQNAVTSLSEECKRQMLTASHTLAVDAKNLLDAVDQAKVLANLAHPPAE
Numbers stand for hits; . = inactive; / = not tested or not shown. Sampled rows, rich in hits. Any-hit rate of the full collection: about 2.3%.

SMILES | E coli WT exp | CD11b adhes enh | tolC growth inh | Mac1 fbg inh | Pyk2 oligo antag
COc1ccc(/C=C2\SC(=NCc3ccccc3)NC2=O)cc1 | / | . | / | . | /
CC(C)(CNC(=O)/C=C/c1ccc(F)cc1)CNC(=O)/C=C/c1ccc(F)cc1 | / | . | / | . | /
COc1cc2c(cc1OC)C1(Nc3c-2c(-c2ccccc2)nn3-c2ccccc2)C(=O)Nc2ccccc21 (stereo unspecified) | . | . | / | . | -3.2
CS(=O)(=O)N(CC(=O)N/N=C/c1cccs1)c1cccc(Cl)c1Cl | . | . | / | . | .
CC1(C)CC(=O)C2=C(C1)N(Cc1cccnc1)C(=O)C2(NC(=O)c1ccc(F)cc1)C(F)(F)F (stereo unspecified) | . | . | / | . | .
Cc1ccc(OCC(O)Cn2c(=N)n(Cc3ccccc3)c3ccccc32)cc1 (stereo unspecified) | . | . | / | . | .
COc1ccc(-c2cnn(C3CCS(=O)(=O)C3)c2N)cc1 (stereo unspecified) | . | . | / | . | .
CCOC(=O)Nc1sc2c(c1C(=O)OCC)CCC2 | . | . | . | . | .
COc1ccc(-c2ncncc2-c2csc(C)n2)c(O)c1 | . | . | . | . | .
CCOC(=O)c1nn(-c2ccccc2)c(C#N)c1NC(=O)c1nn(CC)cc1Br | . | . | . | . | -3.47
Fc1ccc(CSc2nc3ccccc3[nH]2)c2ccccc12 | . | . | / | 77 | .
CC(C)C(C(=O)NCc1ccco1)N(C(=O)CNS(=O)(=O)c1ccc(Cl)cc1)C1CCCC1 (stereo unspecified) | . | . | 73 | . | .
Cn1nnnc1SCC(=O)Nc1ccccc1N1CCCCC1 | . | / | . | / | .
O=c1cc(CSc2nc3ccccc3[nH]2)c2ccccc2[nH]1 | . | . | / | . | .
S=c1[nH]nc(-c2cc3c(s2)-c2ccccc2CC3)o1 | . | . | / | 64 | .
CCNC(=O)/C(=C/c1ccc2c(c1)OCO2)NC(=O)c1ccc(Br)cc1 | . | . | / | . | .
CC(C)[C@H](NC(=O)NCCc1ccc(F)cc1)C(=O)O | . | . | . | . | .
CCc1cc2c(=O)c(-c3cscn3)coc2c(CN(C)C)c1O | . | . | . | . | -3.4
Cc1ccc(Nc2nnc(SCC(=O)Nc3ccc(S(=O)(=O)N4CCOCC4)cc3)s2)cc1 | . | . | / | 52.0 | .
COc1ccc(C2C(C#N)=C(N)OC3=C2C(=O)CC(C)(C)C3)cc1Cn1nc(C)c([N+](=O)[O-])c1C (stereo unspecified) | / | . | / | . | /
C=C(C)COc1ccc(-c2ncncc2Oc2ccc(OC)cc2)c(O)c1 | . | . | 66 | . | .
O=C(O)Cc1ccc2c(c1)N(S(=O)(=O)c1cccc(C(F)(F)F)c1)CC(C(=O)O)O2 (stereo unspecified) | . | . | / | . | .
COC(=O)c1c(NC(=O)c2ccc(C)o2)sc2c1CCCCC2 | . | . | 63 | . | .
COc1ccc(-n2c(C)nc3c(cnn3-c3ccc(Cl)cc3)c2=O)cc1 | . | . | 74.8 | . | .
O=C(Nc1nc(-c2ccccn2)cs1)c1ncc(Cl)c(Cl)c1Cl | . | . | / | . | .
SMILES | E coli WT exp | CD11b adhes enh | tolC growth inh | Mac1 fbg inh | Pyk2 oligo antag
COc1cccc(Oc2cnc(N)nc2-c2ccc(OC)cc2O)c1 | . | / | . | / | -3.9
CC1=CCC2COC(c3ccc[n+](Cc4ccccc4)c3)C1C2 (stereo unspecified) | / | / | / | / | .
CCOC(=O)c1nn(-c2cccc(Cl)c2)c(C)c1C(C)=O | . | . | / | . | .
Cc1ccc(C)c2[nH]c(=O)c(CN(CC3CCCO3)S(=O)(=O)c3ccc4c(c3)OCCO4)cc12 (stereo unspecified) | . | . | 60.4 | . | .
Cc1ccccc1OCCCN1C(=O)C(=O)c2cccc(C)c21 | . | . | 100 | . | /
CCOC(=O)CSc1nc(C2CC2)cc(-c2ccc(F)cc2)c1C#N | . | . | / | . | -3.3
C=CCc1cc(C)ccc1OCC(O)CN1CCN(c2ccccc2)CC1 (stereo unspecified) | . | . | 67 | . | .
COc1ccc2c(c1)C1(Nc3ccccc3-c3nc4ccccc4n31)C(=O)N2C (stereo unspecified) | . | / | . | / | -3.1
COc1ccc(OC)c(S(=O)(=O)n2cnc3cc(C)c(C)cc32)c1 | . | . | 94.3 | . | .
CCOC(=O)C1=C(c2cccc(F)c2)NC(=S)NC1C (stereo unspecified) | . | . | / | . | .
COc1ccc(NC(=O)/C(Cl)=C(/Cl)S(=O)(=O)Cc2ccc(C)cc2)cn1 | . | . | / | . | .
Clc1ccc(CCNc2ncnc3nc[nH]c23)cc1 | . | . | . | 60 | /
CCOC(=O)c1sc(NC(=O)c2c(C)nn(Cc3ccccc3)c2C)cc1C | . | . | 71 | . | .
Cc1cccc(OCCn2c(NC(=O)c3ccco3)nc3ccccc32)c1 | . | . | 98 | . | .
CC1=CC(C)(C)N(C(=O)c2ccccc2)c2ccc(C)cc21 | . | / | / | / | .
COc1ccc(NC(=O)CCN2C(=O)C3CC=C(Cl)CC3C2=O)cc1 (stereo unspecified) | / | / | . | / | /
COc1cc2c(cc1OC)C1(Nc3c-2c(C)nn3-c2ccccc2)C(=O)Nc2ccccc21 (stereo unspecified) | . | . | / | . | .
COC(=O)c1ccc(NC(=O)c2sc3nc(-c4ccccc4)cn3c2C)cc1 | . | . | . | . | -3.8
Cc1ccc(C(=O)Nc2sc3c(c2C(=O)O)CCCCC3)o1 | . | . | . | . | .
CCOC(=O)c1cnn(-c2cc(Oc3ccccc3)ncn2)c1N | . | . | / | 51.7 | .
C=CCN1C(=O)CSC1=Nc1ccc(O)cc1 | . | . | / | . | .
CCOc1cc(C)nc(NCc2ccccc2)n1 | . | . | / | . | .
CCOC(=O)c1nn(-c2ccc(F)cc2)c(-c2ccccc2)c1C(=O)c1ccccc1 | . | / | / | / | -3.1
COC(=O)Cc1ccc(NC(=O)c2ccc(C)c(C)c2)cc1 | . | . | / | . | .
CCOC(=O)c1nn(-c2ccccc2F)c(-c2ccccc2)c1C(=O)c1ccccc1 | . | / | / | / | -4
Cc1cc(Cl)ccc1OCC(=O)Nc1ccccc1N1CCOCC1 | . | . | 86.2 | . | .
C=CCn1c(NC(C)c2cc(Cl)ccc2O)nc2ccccc21 (stereo unspecified) | . | . | 100 | . | /
N#Cc1cccc(NC(=O)Nc2cccs2)c1 | 73 | / | . | / | .
Cc1nn(-c2ccccc2)c(C)c1/C=N/n1c(-c2ccc(C(C)(C)C)cc2)n[nH]c1=S | . | / | / | / | -3.9
On1onc2c3cc(-c4ccccc4)nc3ccc21 | . | . | 98.0 | . | .

Source: PubChem BioAssay
